Calls of active or inactive are those of the source. The rule behind the calls is not given here.
Key:
[1] = Oral bioavailability in rat; format: ADME, organism-based; settings: in vivo
Outline: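 Oral bioavailability (%F) was measured in rats, generally dosing the hydrochloride salt; some compounds were given as free base.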

Mus musculus [2] = test: Inhibition of BRAF V600E mutant-dependent MEK phosphorylation in Colo205 cells xenografted in nude mouse assessed as compound concentration in tumor required for maximum % inhibition; format: functional
[3] = AUC in mouse plasma at 30 mg/kg, po; format: ADME, organism-based; parameters: dose 30 mg/kg, route oral
Outline: (§1)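 Compound given orally to mice at the stated dose. Plasma exposure reported as AUC in μM × h.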

Mus musculus [4] = test: Inhibition of BRAF V600E mutant-dependent MEK phosphorylation in Colo205 cells xenografted in nude mouse at 100 mg/kg, po bid for 5 days measured at 10 hrs post-dose; format: functional; settings: COLO 205
Outline: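 Colo-205 xenograft mice were dosed orally at 100 mg/kg bid. On day 5 of dosing, tumor tissue was collected 10 h post-dose and phosphorylated MEK levels were measured against vehicle.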

Mus musculus [5] = test: Toxicity in nude mouse xenografted with human COLO205 cells assessed as body weight loss at 30 to 100 mg/kg, po bid upto 15 days; format: organism-based, COLO 205; parameters: dose 30-100 mg/kg, route oral; settings: in vivo, 360 h
Outline: (§2)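 Body weight was monitored in Colo-205 xenograft-bearing mice during oral bid dosing, with maximum % loss recorded. Monitoring continued after dosing stopped to assess reversibility.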

COLO 205 [6] = test: Antitumor activity against human COLO205 cells xenografted in nude mouse assessed as tumor regression at 100 mg/kg, po bid upto 15 days; format: functional
Outline: (§3)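 Mice bearing Colo-205 tumors were dosed orally bid at 30, 55 or 100 mg/kg and compared with a vehicle control group. Tumor growth was followed over the dosing period, […]. Outcomes recorded were stasis, regrowth, incidence of regressions and % growth inhibition. Significance was tested against vehicle.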

Mus musculus [7] = test: Inhibition of BRAF V600E mutant-dependent MEK phosphorylation in Colo205 cells xenografted in nude mouse assessed as compound concentration in plasma required for maximum % inhibition; format: functional
[8] = target: T1, Serine/threonine-protein kinase B-raf (Homo sapiens, UniProt P15056, V600E); test: Binding affinity to BRAF V600E mutant
T1 sequence (P15056 2-766 V600E limits assumed): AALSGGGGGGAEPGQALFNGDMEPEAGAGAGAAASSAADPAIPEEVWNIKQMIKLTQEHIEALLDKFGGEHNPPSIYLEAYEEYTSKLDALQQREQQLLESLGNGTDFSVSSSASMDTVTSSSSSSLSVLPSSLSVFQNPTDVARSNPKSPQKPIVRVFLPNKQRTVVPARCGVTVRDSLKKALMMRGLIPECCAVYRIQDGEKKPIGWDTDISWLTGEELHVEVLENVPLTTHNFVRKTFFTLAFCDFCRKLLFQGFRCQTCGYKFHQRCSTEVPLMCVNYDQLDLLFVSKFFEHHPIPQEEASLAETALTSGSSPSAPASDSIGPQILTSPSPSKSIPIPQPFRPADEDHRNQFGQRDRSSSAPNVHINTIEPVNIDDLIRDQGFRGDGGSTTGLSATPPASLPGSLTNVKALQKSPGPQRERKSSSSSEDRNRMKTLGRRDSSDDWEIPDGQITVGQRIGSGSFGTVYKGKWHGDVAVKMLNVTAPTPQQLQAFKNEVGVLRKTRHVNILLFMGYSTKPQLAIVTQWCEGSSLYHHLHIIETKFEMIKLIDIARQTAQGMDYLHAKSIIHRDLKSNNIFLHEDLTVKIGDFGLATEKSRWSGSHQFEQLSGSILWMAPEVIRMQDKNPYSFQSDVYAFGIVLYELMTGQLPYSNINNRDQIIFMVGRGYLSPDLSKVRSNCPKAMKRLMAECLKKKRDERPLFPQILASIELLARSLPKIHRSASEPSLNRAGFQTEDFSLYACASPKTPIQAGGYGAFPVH

[9] = target: T1, Serine/threonine-protein kinase B-raf; test: Inhibition of BRAF V600E mutant-dependent MEK phosphorylation in A375 cells; format: cell-based, A-375
COLO 205 [10] = test: Antitumor activity against human COLO205 cells xenografted in nude mouse assessed as tumor stasis at 55 mg/kg, po bid upto 8 days; format: functional, organism-based; parameters: dose 55 mg/kg; outline: as §3
COLO 205 [11] = test: Antitumor activity against human COLO205 cells xenografted in nude mouse assessed as tumor stasis at 100 mg/kg, po bid upto 8 days; format: functional, organism-based; parameters: dose 100 mg/kg; outline: as §3
COLO 205 [12] = test: Antitumor activity against human COLO205 cells xenografted in nude mouse assessed as tumor stasis at > 100 mg/kg, […]; format: functional, organism-based; parameters: dose 100 mg/kg
COLO 205 [13] = test: Antitumor activity against human COLO205 cells xenografted in nude mouse assessed as tumor growth inhibition at 55 mg/kg, po bid upto 8 days; format: functional; settings: COLO 205, 192 h, read-out: TGI; outline: as §3
Mus musculus [14] = test: Toxicity in nude mouse xenografted with human COLO205 cells assessed as body weight loss at 10 to 100 mg/kg, po bid upto 15 days; format: organism-based, COLO 205; parameters: dose 10-100 mg/kg, route oral; settings: in vivo, 360 h; outline: as §2
COLO 205 [15] = test: Antitumor activity against human COLO205 cells xenografted in nude mouse assessed as tumor growth inhibition at 100 mg/kg, po bid upto 8 days; format: functional; settings: COLO 205, 192 h, read-out: TGI; outline: as §3
Mus musculus [16] = test: Inhibition of BRAF V600E mutant-dependent MEK phosphorylation in Colo205 cells xenografted in nude mouse at 100 mg/kg, po bid for 5 days measured at 24 hrs post-dose; format: functional; settings: COLO 205
COLO 205 [17] = test: Antitumor activity against human COLO205 cells xenografted in nude mouse assessed as tumor stasis at 100 mg/kg, po bid upto 15 days; format: functional, organism-based; parameters: dose 100 mg/kg; outline: as §3
COLO 205 [18] = test: Antitumor activity against human COLO205 cells xenografted in nude mouse assessed as complete suppression of tumor regrowth at 100 mg/kg, po bid before 15 days; format: functional, organism-based; parameters: dose 100 mg/kg; outline: as §3
[19] = AUC in mouse plasma at 100 mg/kg, po; format: ADME, organism-based; parameters: dose 100 mg/kg, route oral; outline: as §1

Row | Compound | bioavailability [1] | Kd [8] | IC50 [9] | other results
1 | CCOc1cc2c(Oc3cccc(NC(=O)Nc4cc(C(C)(C)C)on4)c3)ncnc2cc1OC.Cl | 30% |  |  | 
2 | COc1cc2ncnc(Oc3cccc(NC(=O)Nc4cc(C(C)(C)C)on4)c3)c2cc1OC.Cl | 49% |  |  | Activity (Mus musculus [2]): 24 µM; AUC [3]: 12.5 µM·h; inhibition in vivo at 100 mg/kg (Mus musculus [4]): ≥ 50%; Activity (Mus musculus [5]): 8%; Activity (COLO 205 [6]): 55%; Activity (Mus musculus [7]): 2.5 µM
3 | COc1cc2ncnc(Nc3ccc(NC(=O)Nc4cc(C(C)(C)C)on4)cc3)c2cc1OC |  | 478 nM |  | 
4 | COc1cc2ncnc(Oc3cccc(NC(=O)Nc4cc(C(C)(C)C)on4)c3)c2cc1OC [listing 1 of 2 here] |  | 73 nM | 121 nM | 
5 | COc1cc2ncnc(Oc3cc(NC(=O)Nc4cc(C(C)(C)C)on4)ccc3F)c2cc1OC |  | 72 nM | 62 nM | 
6 | CCOc1cc2ncnc(Oc3cccc(NC(=O)Nc4cc(C(C)(C)C)on4)c3)c2cc1OC |  | 82 nM | 173 nM | 
7 | COc1cc2ncnc(Oc3cccc(NC(=O)Nc4ccccc4)c3)c2cc1OC |  | 370 nM |  | 
8 | CCOc1cc2ncnc(Oc3cccc(NC(=O)Nc4cc(C(C)(C)C)on4)c3)c2cc1OC.Cl | 16% |  |  | 
9 | COc1cc2ncnc(Oc3cccc(NC(=O)Nc4cc(C(C)(C)C)on4)c3)c2cc1OCCCN1CCOCC1 |  | 29 nM | 36 nM | 
10 | COc1cc2ncnc(Oc3cccc(NC(=O)Nc4cc(C(C)(C)C)on4)c3)c2cc1OCCN1CCCCC1 |  | 96 nM | 293 nM | 
11 | COc1cc2ncnc(Nc3cccc(NC(=O)Nc4cc(C(C)(C)C)on4)c3)c2cc1OC |  | 40 nM | 82 nM | 
12 | COc1cc2ncnc(Oc3cccc(NC(=O)Nc4cc(C(C)(C)C)on4)c3)c2cc1O |  | 46 nM | 86 nM | 
13 | COc1cc2c(Oc3cccc(NC(=O)Nc4cc(C(C)(C)C)on4)c3)ncnc2cc1O | < 1% | 57 nM | 110 nM | 
14 | COc1cc2ncnc(Sc3cccc(NC(=O)Nc4cc(C(C)(C)C)on4)c3)c2cc1OC [listing 1 of 2 here] |  |  |  | Activity (COLO 205 [10]): Active; Activity (COLO 205 [11]): Active; Activity (COLO 205 [12]): inactive
15 | COc1cc2ncnc(Oc3ccc(Cl)c(NC(=O)Nc4cc(C(C)(C)C)on4)c3)c2cc1OC |  | 99 nM | 229 nM | 
16 | COc1cc2ncnc(Oc3cccc(NC(=O)Nc4ccc(Cl)c(C(F)(F)F)c4)c3)c2cc1OC |  | 98 nM | 696 nM | 
17 | COc1cc2ncnc(Nc3cccc(NC(=O)Nc4cc(C(C)(C)C)on4)c3)c2cc1OC.Cl | 1.9% |  |  | 
18 | COc1cc2ncnc(Oc3cccc(NC(=O)Nc4cc(C(C)(C)C)on4)c3C)c2cc1OC |  | 38 nM | 179 nM | 
19 | COc1cc2ncnc(Oc3cc(NC(=O)Nc4cc(C(C)(C)C)on4)ccc3F)c2cc1OC.Cl | 22% |  |  | 
20 | COc1cc2ncnc(Oc3ccc(F)c(NC(=O)Nc4cc(C(C)(C)C)on4)c3)c2cc1OC |  | 56 nM | 113 nM | 

Row | Compound | bioavailability [1] | Kd [8] | IC50 [9] | other results
21 | COCCOc1cc2ncnc(Oc3cccc(NC(=O)Nc4cc(C(C)(C)C)on4)c3)c2cc1OC |  | 57 nM | 100 nM | 
22 | CCOc1cc2c(Oc3cccc(NC(=O)Nc4cc(C(C)(C)C)on4)c3)ncnc2cc1OC |  | 67 nM | 80 nM | 
23 | COCCOc1cc2ncnc(Oc3cccc(NC(=O)Nc4cc(C(C)(C)C)on4)c3)c2cc1OC.Cl | 56% |  |  | 
24 | COc1cc2ncnc(Oc3cccc(NC(=O)Nc4cc(C(C)(C)C)on4)c3)c2cc1OCCN1CCOCC1 | 11% | 38 nM | 52 nM | 
25 | COc1cc2ncnc(Sc3cccc(NC(=O)Nc4cc(C(C)(C)C)on4)c3)c2cc1OC.Cl | 24% |  |  | 
26 | COc1cc2ncnc(Oc3cccc(NC(=O)Nc4ccc(Cl)cc4)c3)c2cc1OC |  | 30 nM | 1850 nM | 
27 | COCCOc1cc2c(Oc3cccc(NC(=O)Nc4cc(C(C)(C)C)on4)c3)ncnc2cc1OC.Cl | 13% |  |  | 
28 | COc1cccc(NC(=O)Nc2cccc(Oc3ncnc4cc(OC)c(OC)cc34)c2)c1 |  | 90 nM | 10000 nM | 
29 | COc1cc2ncnc(Oc3cccc(NC(=O)Nc4ccc(C(C)(C)C)cc4)c3)c2cc1OC | 15% | 96 nM | 290 nM | 
30 | COc1cc2ncnc(Oc3cccc(NC(=O)Nc4cc(C(C)(C)C)on4)c3)c2cc1OCCCN1CCOCC1.Cl | 20% |  |  | 
31 | COc1cc2ncnc(Sc3cccc(NC(=O)Nc4cc(C(C)(C)C)on4)c3)c2cc1OC [listing 2 of 2 here] |  | 61 nM | 118 nM | inhibition in vivo at 55 mg/kg (COLO 205 [13]): 45%; Activity (Mus musculus [14]): Non-toxic; Activity (Mus musculus [2]): 0.2 µM; AUC [3]: 22 µM·h; inhibition in vivo at 100 mg/kg (Mus musculus [4]): 75%; Activity (Mus musculus [5]): Non-toxic; inhibition in vivo at 100 mg/kg (COLO 205 [15]): 45%; Activity (Mus musculus [7]): 0.2 µM; inhibition in vivo at 100 mg/kg (Mus musculus [16]): 55%
32 | COc1cc2c(Oc3cccc(NC(=O)Nc4cc(C(C)(C)C)on4)c3)ncnc2cc1OCCCN1CCOCC1 | 18% | 56 nM | 96 nM | 
33 | COc1cc2ncnc(Oc3cccc(NC(=O)Nc4cccc(C(C)(C)C)c4)c3)c2cc1OC |  | 36 nM | 333 nM | 
34 | COc1cc2ncnc(Oc3cccc(NC(=O)Nc4cc(C(C)(C)C)on4)c3)c2cc1OC [listing 2 of 2 here] |  |  |  | inhibition (Mus musculus [16]): inactive; Activity (COLO 205 [17]): Active
35 | COc1cc2c(Oc3cccc(NC(=O)Nc4cc(C(C)(C)C)on4)c3)ncnc2cc1OCCN1CCOCC1 | 52% | 34 nM | 165 nM | Activity (Mus musculus [14]): Non-toxic; Activity (Mus musculus [2]): 11 µM; Activity (COLO 205 [18]): inactive; inhibition in vivo at 100 mg/kg (Mus musculus [4]): 70%; Activity (Mus musculus [5]): Non-toxic; inhibition in vivo at 100 mg/kg (COLO 205 [15]): 65%; Activity (Mus musculus [7]): 2 µM; AUC [19]: 48 µM·h; inhibition in vivo at 100 mg/kg (Mus musculus [16]): 50%
36 | COc1cc2ncnc(Oc3cccc(NC(=O)Nc4cccc(C(F)(F)F)c4)c3)c2cc1OC |  | 46 nM | 1660 nM | 
37 | COCCOc1cc2c(Oc3cccc(NC(=O)Nc4cc(C(C)(C)C)on4)c3)ncnc2cc1OC |  | 48 nM | 59 nM | 
38 | COc1cc2ncnc(Nc3ccc(NC(=O)Nc4cc(C(C)(C)C)on4)cc3)c2cc1OC.Cl | < 1% |  |  | 
39 | COc1cc2ncnc(Oc3cc(NC(=O)Nc4cc(C(C)(C)C)on4)c(F)cc3F)c2cc1OC | 14% | 46 nM | 113 nM | 
